What was measured:
Conditions in all cases: stereoisomer not certain
[1] = molecular target: T1, OR1A1 (Homo sapiens) (UniProt Q9P1Q5)
T1 sequence (whole entry): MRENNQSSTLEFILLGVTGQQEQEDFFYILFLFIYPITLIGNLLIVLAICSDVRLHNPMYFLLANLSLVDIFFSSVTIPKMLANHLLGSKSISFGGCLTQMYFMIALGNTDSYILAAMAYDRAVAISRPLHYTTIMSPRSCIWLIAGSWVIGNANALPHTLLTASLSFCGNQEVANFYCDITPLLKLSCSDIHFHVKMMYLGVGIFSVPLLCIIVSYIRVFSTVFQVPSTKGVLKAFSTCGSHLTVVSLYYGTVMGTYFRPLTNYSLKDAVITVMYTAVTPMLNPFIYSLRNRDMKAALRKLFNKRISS
In short: (§1)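 Transient luciferase assays in mammalian cell lines were common, though methods varied by source. The values come from published papers and their supplementary material, with extra details from the original authors when needed. Responsive refers to a measured signal the original authors judged statistically different from baseline, and non-responsive (inactive) to the remainder.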

[2] = molecular target: T2, OR13C2 (Homo sapiens) (UniProt Q8NGS9)
T2 sequence (whole entry): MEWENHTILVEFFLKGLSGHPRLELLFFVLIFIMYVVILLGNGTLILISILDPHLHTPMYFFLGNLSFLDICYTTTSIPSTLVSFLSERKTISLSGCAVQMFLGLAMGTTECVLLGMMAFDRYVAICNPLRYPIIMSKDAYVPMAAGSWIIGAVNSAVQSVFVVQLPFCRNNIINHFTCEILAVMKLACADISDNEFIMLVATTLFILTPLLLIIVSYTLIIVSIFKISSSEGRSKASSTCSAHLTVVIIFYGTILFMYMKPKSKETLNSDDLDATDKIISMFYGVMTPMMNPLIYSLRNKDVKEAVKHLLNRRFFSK
In short: as §1

[3] = molecular target: T3, OR13C3 (Homo sapiens) (UniProt Q8NGS6)
T3 sequence (whole entry): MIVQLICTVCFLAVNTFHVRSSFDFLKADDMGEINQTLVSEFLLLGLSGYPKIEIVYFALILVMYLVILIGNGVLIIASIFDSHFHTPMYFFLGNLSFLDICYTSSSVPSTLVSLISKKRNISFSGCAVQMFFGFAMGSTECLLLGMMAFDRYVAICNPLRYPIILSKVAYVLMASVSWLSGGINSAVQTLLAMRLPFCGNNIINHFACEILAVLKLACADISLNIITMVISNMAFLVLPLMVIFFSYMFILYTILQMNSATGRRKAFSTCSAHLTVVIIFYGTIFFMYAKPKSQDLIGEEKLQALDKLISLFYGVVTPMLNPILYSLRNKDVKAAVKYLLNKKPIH
In short: as §1

[4] = molecular target: T4, OR13C4 (Homo sapiens) (UniProt Q8NGS5)
T4 sequence (whole entry): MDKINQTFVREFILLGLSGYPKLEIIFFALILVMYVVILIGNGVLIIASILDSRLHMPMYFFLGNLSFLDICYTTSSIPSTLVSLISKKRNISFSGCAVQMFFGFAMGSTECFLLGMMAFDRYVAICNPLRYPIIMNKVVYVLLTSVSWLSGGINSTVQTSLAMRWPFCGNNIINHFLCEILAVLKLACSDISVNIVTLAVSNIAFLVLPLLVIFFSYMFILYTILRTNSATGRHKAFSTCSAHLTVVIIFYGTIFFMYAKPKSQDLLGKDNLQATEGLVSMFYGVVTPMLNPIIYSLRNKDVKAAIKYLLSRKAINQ
In short: as §1

[5] = molecular target: T5, OR13C5 (Homo sapiens) (UniProt Q8NGS8)
T5 sequence (whole entry): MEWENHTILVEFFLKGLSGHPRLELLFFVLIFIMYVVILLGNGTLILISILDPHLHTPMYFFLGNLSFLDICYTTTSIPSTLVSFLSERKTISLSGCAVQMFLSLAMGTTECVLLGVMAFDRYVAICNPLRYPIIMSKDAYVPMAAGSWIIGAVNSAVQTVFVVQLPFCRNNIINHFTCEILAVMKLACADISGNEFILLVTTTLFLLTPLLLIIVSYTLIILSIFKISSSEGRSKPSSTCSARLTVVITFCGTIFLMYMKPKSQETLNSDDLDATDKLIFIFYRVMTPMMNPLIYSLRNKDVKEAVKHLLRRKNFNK
In short: as §1

[6] = molecular target: T6, OR13C8 (Homo sapiens) (UniProt Q8NGS7)
T6 sequence (whole entry): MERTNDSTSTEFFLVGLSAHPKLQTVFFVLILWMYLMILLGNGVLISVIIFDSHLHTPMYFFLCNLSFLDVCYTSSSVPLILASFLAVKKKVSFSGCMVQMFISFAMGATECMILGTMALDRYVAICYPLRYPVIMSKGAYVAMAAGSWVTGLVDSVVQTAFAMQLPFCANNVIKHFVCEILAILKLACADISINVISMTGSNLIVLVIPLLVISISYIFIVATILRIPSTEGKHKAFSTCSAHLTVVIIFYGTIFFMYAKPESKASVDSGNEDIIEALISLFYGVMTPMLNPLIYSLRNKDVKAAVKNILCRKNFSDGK
In short: as §1

[7] = molecular target: T7, OR13C9 (Homo sapiens) (UniProt Q8NGT0)
T7 sequence (whole entry): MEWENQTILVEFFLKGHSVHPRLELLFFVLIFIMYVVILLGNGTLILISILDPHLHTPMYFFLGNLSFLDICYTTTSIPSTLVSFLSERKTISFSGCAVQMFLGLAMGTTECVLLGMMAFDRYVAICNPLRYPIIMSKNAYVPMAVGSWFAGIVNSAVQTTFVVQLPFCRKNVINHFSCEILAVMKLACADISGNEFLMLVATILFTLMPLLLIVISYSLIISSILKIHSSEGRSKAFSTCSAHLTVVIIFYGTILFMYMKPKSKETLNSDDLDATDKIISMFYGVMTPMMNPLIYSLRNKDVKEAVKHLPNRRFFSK
In short: as §1

[8] = molecular target: T8, OR13D1 (Homo sapiens) (UniProt Q8NGV5)
T8 sequence (whole entry): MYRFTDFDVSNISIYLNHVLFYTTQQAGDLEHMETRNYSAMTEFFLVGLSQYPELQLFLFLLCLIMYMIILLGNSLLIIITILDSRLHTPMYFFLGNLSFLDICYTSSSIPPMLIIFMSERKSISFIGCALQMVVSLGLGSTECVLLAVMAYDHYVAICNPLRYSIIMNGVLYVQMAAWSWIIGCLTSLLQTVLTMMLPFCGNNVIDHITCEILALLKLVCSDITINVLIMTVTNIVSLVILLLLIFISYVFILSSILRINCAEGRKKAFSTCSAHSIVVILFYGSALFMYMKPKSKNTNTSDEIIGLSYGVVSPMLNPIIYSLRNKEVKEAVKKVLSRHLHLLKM
In short: as §1

[9] = molecular target: T9, OR13F1 (Homo sapiens) (UniProt Q8NGS4)
T9 sequence (whole entry): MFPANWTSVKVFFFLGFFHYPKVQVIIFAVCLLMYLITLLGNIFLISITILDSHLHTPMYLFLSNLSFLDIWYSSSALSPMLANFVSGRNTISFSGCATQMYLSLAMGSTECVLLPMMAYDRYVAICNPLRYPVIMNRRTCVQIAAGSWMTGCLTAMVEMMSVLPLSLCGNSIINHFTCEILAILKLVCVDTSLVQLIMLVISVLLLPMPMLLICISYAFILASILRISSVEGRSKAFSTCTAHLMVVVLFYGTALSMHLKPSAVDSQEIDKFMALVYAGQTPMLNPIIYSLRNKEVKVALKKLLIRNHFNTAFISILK
In short: as §1

[10] = molecular target: T10, OR13G1 (Homo sapiens) (UniProt Q8NGZ3)
T10 sequence (whole entry): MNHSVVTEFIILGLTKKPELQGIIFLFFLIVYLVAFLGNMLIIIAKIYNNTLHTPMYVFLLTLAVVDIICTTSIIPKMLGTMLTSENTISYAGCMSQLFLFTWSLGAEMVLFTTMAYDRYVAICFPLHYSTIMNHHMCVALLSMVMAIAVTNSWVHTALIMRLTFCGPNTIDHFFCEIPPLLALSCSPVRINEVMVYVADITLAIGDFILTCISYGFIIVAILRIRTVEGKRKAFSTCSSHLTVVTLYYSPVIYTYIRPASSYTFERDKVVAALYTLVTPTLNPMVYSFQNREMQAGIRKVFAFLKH
In short: as §1

[11] = molecular target: T11, OR13H1 (Homo sapiens) (UniProt Q8NG92)
T11 sequence (whole entry): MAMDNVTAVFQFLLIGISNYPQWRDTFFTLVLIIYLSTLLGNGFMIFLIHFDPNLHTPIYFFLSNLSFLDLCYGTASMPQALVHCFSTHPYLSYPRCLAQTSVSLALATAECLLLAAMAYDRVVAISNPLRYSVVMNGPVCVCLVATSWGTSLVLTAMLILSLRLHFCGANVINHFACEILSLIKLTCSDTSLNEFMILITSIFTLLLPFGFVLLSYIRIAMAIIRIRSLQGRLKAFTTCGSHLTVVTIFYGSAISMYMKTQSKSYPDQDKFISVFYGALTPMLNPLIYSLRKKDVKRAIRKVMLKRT
In short: as §1

[12] = molecular target: T12, OR13J1 (Homo sapiens) (UniProt Q8NGT2)
T12 sequence (whole entry): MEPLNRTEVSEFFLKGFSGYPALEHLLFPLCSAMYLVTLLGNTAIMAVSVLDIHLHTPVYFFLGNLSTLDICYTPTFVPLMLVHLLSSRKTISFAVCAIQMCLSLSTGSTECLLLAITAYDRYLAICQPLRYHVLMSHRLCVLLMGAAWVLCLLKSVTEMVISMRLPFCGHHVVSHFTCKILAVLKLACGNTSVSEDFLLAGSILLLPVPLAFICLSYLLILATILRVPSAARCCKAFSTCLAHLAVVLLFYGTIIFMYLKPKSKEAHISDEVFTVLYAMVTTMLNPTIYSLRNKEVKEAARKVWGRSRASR
In short: as §1

[13] = molecular target: T13, OR14A16 (Homo sapiens) (UniProt Q8NHC5)
T13 sequence (whole entry): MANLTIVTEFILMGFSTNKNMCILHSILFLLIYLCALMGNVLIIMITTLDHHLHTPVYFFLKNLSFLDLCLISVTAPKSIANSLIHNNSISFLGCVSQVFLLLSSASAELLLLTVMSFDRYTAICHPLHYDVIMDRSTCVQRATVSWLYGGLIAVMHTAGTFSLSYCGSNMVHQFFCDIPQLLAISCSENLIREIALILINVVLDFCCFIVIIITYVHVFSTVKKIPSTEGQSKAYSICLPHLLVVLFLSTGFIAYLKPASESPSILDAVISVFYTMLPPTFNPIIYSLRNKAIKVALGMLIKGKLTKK
In short: as §1

[14] = molecular target: T14, OR14A2 (Homo sapiens) (UniProt Q96R54)
T14 sequence (whole entry): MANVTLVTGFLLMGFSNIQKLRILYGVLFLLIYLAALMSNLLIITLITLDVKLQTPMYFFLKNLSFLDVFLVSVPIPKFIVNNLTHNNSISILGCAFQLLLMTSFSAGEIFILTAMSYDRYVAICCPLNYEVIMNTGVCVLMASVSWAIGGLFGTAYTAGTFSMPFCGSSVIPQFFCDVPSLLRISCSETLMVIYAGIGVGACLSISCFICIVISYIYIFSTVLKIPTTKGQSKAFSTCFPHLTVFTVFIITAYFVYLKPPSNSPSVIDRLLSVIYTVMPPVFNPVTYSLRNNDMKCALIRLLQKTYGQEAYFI
In short: as §1

[15] = molecular target: T15, OR14C36 (Homo sapiens) (UniProt Q8NHC7)
T15 sequence (whole entry): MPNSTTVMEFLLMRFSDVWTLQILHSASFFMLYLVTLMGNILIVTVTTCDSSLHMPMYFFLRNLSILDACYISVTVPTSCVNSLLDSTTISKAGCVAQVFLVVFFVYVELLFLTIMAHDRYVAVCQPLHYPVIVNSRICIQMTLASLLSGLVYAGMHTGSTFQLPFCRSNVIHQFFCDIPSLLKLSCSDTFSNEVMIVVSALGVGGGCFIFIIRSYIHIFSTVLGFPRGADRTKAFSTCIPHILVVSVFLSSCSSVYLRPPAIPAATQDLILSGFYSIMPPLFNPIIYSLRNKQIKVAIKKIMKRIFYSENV
In short: as §1

[16] = molecular target: T16, OR14I1 (Homo sapiens) (UniProt A6ND48)
T16 sequence (whole entry): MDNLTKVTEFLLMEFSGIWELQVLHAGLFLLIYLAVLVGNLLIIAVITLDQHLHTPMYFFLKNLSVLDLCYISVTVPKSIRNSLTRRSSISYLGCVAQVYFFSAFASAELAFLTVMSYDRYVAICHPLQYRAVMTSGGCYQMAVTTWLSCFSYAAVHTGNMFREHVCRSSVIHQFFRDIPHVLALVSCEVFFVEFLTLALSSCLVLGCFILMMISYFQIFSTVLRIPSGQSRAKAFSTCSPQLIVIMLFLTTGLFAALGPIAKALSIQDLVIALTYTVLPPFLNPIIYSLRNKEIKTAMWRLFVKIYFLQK
In short: as §1

[17] = molecular target: T17, OR14J1 (Homo sapiens) (UniProt Q9UGF5)
T17 sequence (whole entry): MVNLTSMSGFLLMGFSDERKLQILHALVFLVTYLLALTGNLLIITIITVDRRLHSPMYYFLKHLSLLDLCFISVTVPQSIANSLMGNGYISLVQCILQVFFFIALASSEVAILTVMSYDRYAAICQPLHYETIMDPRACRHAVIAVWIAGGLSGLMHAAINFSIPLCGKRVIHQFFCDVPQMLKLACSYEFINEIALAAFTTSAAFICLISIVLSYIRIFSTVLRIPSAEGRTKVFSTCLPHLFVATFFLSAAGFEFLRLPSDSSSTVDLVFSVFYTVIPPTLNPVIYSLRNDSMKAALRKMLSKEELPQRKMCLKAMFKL
In short: as §1

[18] = molecular target: T18, OR14K1 (Homo sapiens) (UniProt Q8NGZ2)
T18 sequence (whole entry): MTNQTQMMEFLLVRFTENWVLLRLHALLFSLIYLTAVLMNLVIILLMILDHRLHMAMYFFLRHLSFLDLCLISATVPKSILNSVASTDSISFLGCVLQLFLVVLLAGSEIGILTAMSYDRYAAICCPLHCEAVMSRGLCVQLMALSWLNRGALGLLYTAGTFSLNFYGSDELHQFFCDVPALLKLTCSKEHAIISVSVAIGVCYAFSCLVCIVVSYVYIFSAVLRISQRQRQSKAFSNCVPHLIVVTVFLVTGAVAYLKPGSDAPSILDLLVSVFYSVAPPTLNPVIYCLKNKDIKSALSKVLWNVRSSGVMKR
In short: as §1
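Further: active if original authors judged signal statistically different from baseline.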

Compound	odorant receptor agonist call [1]	odorant receptor agonist call [2]	odorant receptor agonist call [3]	odorant receptor agonist call [4]	odorant receptor agonist call [5]	odorant receptor agonist call [6]	odorant receptor agonist call [7]	odorant receptor agonist call [8]	odorant receptor agonist call [9]	odorant receptor agonist call [10]	odorant receptor agonist call [11]	odorant receptor agonist call [12]	odorant receptor agonist call [13]	odorant receptor agonist call [14]	odorant receptor agonist call [15]	odorant receptor agonist call [16]	odorant receptor agonist call [17]	odorant receptor agonist call [18]
CC=O	inactive																	
CC(CO)CS (centres undefined)	inactive	inactive	inactive	inactive	active	inactive	inactive	inactive	inactive	inactive	inactive	inactive	inactive	inactive	inactive	inactive	active	inactive
